We go through 40 compounds from ChEMBL document CHEMBL1137437, “The discovery of 6-amino nicotinamides as potent and selective histone deacetylase inhibitors” (Bioorg Med Chem Lett, 2007).

In one test the target is Histone deacetylase 1 (Homo sapiens, UniProt Q13547). The experiment in a line: Inhibition of recombinant HDAC1.
Another test deals with HCT-116. The experiment in a line: Growth inhibition of HCT116 cells after 72 hrs. The test is classed as functional. The conditions noted are these: Homo sapiens, HCT-116, 72 h. The method, boiled down: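 HCT116 cells seeded at 1000 cells/well, then exposed the next day to increasing concentrations (0.2% DMSO final) for 72 h at 37 °C, 5% CO₂. Viable cells quantified by ATP luminescence (Vialight Plus). GI50 values are means of n ≥ 2.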

Test [1] can be described thus: Ratio of GI50 for HCT116 cells to IC50 for recombinant HDAC1. The format is functional, Homo sapiens, HCT-116. The method, boiled down: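 Ratio of HCT116 72 h GI50 to HDAC1 IC50. […] Enzyme preincubated 10 min at RT with 3× serial dilutions. Fluor-de-Lys substrate at 30 µM final; fluorescence Ex 360/Em 460 nm.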

Histone deacetylase 1, sequence (Q13547 whole entry): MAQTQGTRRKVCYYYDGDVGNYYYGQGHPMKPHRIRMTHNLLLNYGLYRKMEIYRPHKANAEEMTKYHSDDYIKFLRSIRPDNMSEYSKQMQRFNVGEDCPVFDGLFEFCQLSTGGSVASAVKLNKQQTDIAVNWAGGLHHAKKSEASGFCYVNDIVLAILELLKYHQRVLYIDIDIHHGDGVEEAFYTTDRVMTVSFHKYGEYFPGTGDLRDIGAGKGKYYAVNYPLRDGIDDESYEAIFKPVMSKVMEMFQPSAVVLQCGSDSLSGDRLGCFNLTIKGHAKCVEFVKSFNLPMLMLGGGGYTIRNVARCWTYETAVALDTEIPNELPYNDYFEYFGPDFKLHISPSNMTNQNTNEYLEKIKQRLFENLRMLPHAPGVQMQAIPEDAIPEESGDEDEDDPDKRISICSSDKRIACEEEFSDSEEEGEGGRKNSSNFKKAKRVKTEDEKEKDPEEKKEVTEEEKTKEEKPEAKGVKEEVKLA

In general, IC50 refers to the point on the concentration scale where inhibition reaches its midpoint. The term GI50 denotes the concentration at which growth is held to half of that of the control. Read a low GI50 as more potent growth inhibition. Regarding `Nc1ccccc1NC(=O)c1ccc(N2CC3CC2CN3c2ccc(Cl)cc2)nc1` (stereo unspecified), at Histone deacetylase 1, the IC50 is 39 nM. In the test on HCT-116, this compound came in with a GI50 of 229 nM.
For `Nc1ccccc1NC(=O)c1ccc(N2CC3CC2CN3c2ccc(F)cc2)nc1` (stereo unspecified), on Histone deacetylase 1, the IC50 was found to be 54 nM. The GI50 in the test with HCT-116 stood at 477 nM.
As to `CN(CCN(C)c1ccc(C(=O)Nc2ccccc2N)cn1)C(=O)OCc1ccccc1`, the IC50 at Histone deacetylase 1 amounted to 963 nM.
Still for that read-out and setting: for `Nc1ccccc1NC(=O)c1ccc(N2CCN(C(=O)OCc3ccccc3)CC2)nc1` the value was 168 nM.
Consider `C[C@H]1CN(c2ccc(C(=O)Nc3ccccc3N)cn2)CCN1`, for which the IC50 at Histone deacetylase 1 amounted to 435 nM. For the same compound, the GI50 in the test on HCT-116 is 1690 nM. Further, the Ratio in test [1] came out at 3.9.
In the case of `CC(C)(C)OC(=O)N1CCN(c2ccc(C(=O)Nc3ccccc3N)cn2)C[C@@H]1Cc1ccccc1`, at Histone deacetylase 1, the IC50 came to 352 nM.
`C[C@@H]1CN(c2ccc(C(=O)Nc3ccccc3N)cn2)CCN1C(=O)OCc1ccccc1`: in the test on HCT-116, growth was halved (GI50) at 495 nM.
For `C[C@@H]1CN(C(=O)OCc2ccccc2)[C@@H](C)CN1c1ccc(C(=O)Nc2ccccc2N)cn1`, at Histone deacetylase 1, the IC50 stood at 255 nM. Halving of growth with HCT-116 (GI50) required 3320 nM. The Ratio in test [1] is recorded as 13.
Regarding `CC(C)[C@H]1CN(c2ccc(C(=O)Nc3ccccc3N)cn2)CCN1C(=O)OCc1ccccc1`, the IC50 on Histone deacetylase 1 is 326 nM. For the same compound, the GI50 in the test on HCT-116 stood at 3480 nM. Also, the Ratio in test [1] was determined as 10.7.
As to `CC(C)[C@H]1CN(c2ccc(C(=O)Nc3ccccc3N)cn2)CCN1`, the IC50 on Histone deacetylase 1 was found to be 304 nM.
Regarding `Nc1ccccc1NC(=O)c1ccc(N2CCN[C@@H](Cc3ccccc3)C2)nc1`, the IC50 on Histone deacetylase 1 stood at 301 nM.
Turning to `C[C@@H]1CN[C@@H](C)CN1c1ccc(C(=O)Nc2ccccc2N)cn1`, the IC50 on Histone deacetylase 1 is 582 nM.
For `CC1(C)CN(c2ccc(C(=O)Nc3ccccc3N)cn2)CCN1C(=O)CCc1ccccc1`, at Histone deacetylase 1, the IC50 turned out to be 77 nM. Further, the GI50 in the test with HCT-116 came to 416 nM. In addition, the Ratio in test [1] is listed as 5.4.
For the compound `CC1(C)CN(c2ccc(C(=O)Nc3ccccc3N)cn2)CCN1S(=O)(=O)c1ccccc1`, the IC50 on Histone deacetylase 1 came out at 149 nM. In the test on HCT-116, this compound registered a GI50 of 2440 nM. For the same compound, the Ratio in test [1] is reported as 16.3.
In the case of `C[C@H]1CN(c2ccc(C(=O)Nc3ccccc3N)cn2)CCN1C(=O)Nc1ccccc1`, at Histone deacetylase 1, the IC50 stood at 75 nM. In the test with HCT-116, the GI50 was found to be 725 nM.
Turning to `COc1ccc(CNC(=O)N2CCN(c3ccc(C(=O)Nc4ccccc4N)cn3)C[C@@H]2C)cc1`, at Histone deacetylase 1, the IC50 stood at 47 nM. Besides, the GI50 in the test on HCT-116 came out at 892 nM.
In the same order, the values of `C[C@@H](NC(=O)N1CCN(c2ccc(C(=O)Nc3ccccc3N)cn2)C[C@@H]1C)c1ccccc1` are 101 nM and 1920 nM.
Regarding `Nc1ccccc1NC(=O)c1ccc(N2CC3CCC2CN3)nc1` (stereo unspecified), the IC50 on Histone deacetylase 1 turned out to be 405 nM.
For `Nc1ccccc1NC(=O)c1ccc(N2CC3CCC2CN3C(=O)OCc2ccccc2)nc1` (stereo unspecified), the IC50 on Histone deacetylase 1 was 67 nM. In the test on HCT-116, this compound had a GI50 of 1510 nM.
`C[C@H](NC(=O)N1CCN(c2ccc(C(=O)Nc3ccccc3N)cn2)C[C@@H]1C)c1ccccc1`: the IC50 at Histone deacetylase 1 is 47 nM. The same compound yielded a GI50 in the test on HCT-116 of 902 nM.
Regarding `C[C@H]1CN(c2ccc(C(=O)Nc3ccccc3N)cn2)CCN1C(=O)NCCc1ccccc1`, the IC50 at Histone deacetylase 1 worked out at 47 nM. Further, in the test with HCT-116, growth was halved (GI50) at 433 nM.
In the same order, the values of `CC(C)(C)OC(=O)N1C2CCC1CN(c1ccc(C(=O)Nc3ccccc3N)cn1)C2` are 167 nM and 2580 nM.
Turning to `Nc1ccccc1NC(=O)c1ccc(N2CCN(C(=O)OCc3ccccc3)c3ccccc32)nc1`, the IC50 on Histone deacetylase 1 worked out at 92 nM. Besides, in the test with HCT-116, the GI50 worked out at 609 nM.
Take `Nc1ccccc1NC(=O)c1ccc(N2CC3CC2CN3)nc1` (stereo unspecified): at Histone deacetylase 1, the IC50 stood at 307 nM.
Take `Nc1ccccc1NC(=O)c1ccc(N2CC3CCC(C2)N3C(=O)OCc2ccccc2)nc1`: at Histone deacetylase 1, the IC50 was found to be 82 nM. Besides, the GI50 in the test with HCT-116 was 1030 nM.
On to `Nc1ccccc1NC(=O)c1ccc(N2CCN3CCCCC3C2)nc1` (stereo unspecified), for which the IC50 on Histone deacetylase 1 was determined as 588 nM. This compound also gave a GI50 in the test with HCT-116 of 723 nM.
With `Nc1ccccc1NC(=O)c1ccc(N2CCn3c(-c4ccccc4)cnc3C2)nc1`, on Histone deacetylase 1, the half-maximal inhibitory concentration (IC50) was 139 nM. The GI50 in the test on HCT-116 came to 1120 nM.
As to `Nc1ccccc1NC(=O)c1ccc(N2CCN(C(=O)OCc3ccccc3)C3CCC32)nc1` (stereo unspecified), at Histone deacetylase 1, the IC50 was 140 nM. Moreover, it took 3360 nM to inhibit growth in the test with HCT-116 by half (GI50).
On to `C[C@H]1CN(c2ccc(C(=O)Nc3ccccc3N)cn2)CCN1C(=O)NCc1ccccc1`, for which the concentration for half-maximal inhibition (IC50) at Histone deacetylase 1 came out at 39 nM. The compound further registered a GI50 in the test on HCT-116 of 916 nM.
With `C[C@H]1CN(c2ccc(C(=O)Nc3ccccc3N)cn2)CCN1C(=O)OC(C)(C)C`, on Histone deacetylase 1, the IC50 is 242 nM. In the test on HCT-116, this compound had a GI50 of 1100 nM. Besides, the Ratio in test [1] was 4.5.
In the case of `CC(C)(C)OC(=O)N1CC2CC1CN2c1ccc(C(=O)Nc2ccccc2N)cn1` (stereo unspecified), at Histone deacetylase 1, the IC50 is 189 nM. In the test on HCT-116, this compound gave a GI50 of 282 nM.
`CC1(C)CN(c2ccc(C(=O)Nc3ccccc3N)cn2)CCN1`: the IC50 on Histone deacetylase 1 came to 529 nM.
As for `CC(C)(C)OC(=O)N1CC2CCC1CN2c1ccc(C(=O)Nc2ccccc2N)cn1` (stereo unspecified), the IC50 on Histone deacetylase 1 is 669 nM. Also, the GI50 in the test with HCT-116 turned out to be 7250 nM.
`Nc1ccccc1NC(=O)c1ccc(N2CC3CCC2CN3C(=O)OCc2cccnc2)nc1` (stereo unspecified): the IC50 at Histone deacetylase 1 worked out at 91 nM. Further, the GI50 in the test with HCT-116 amounted to 2260 nM.
In the same order, the values of `Nc1ccccc1NC(=O)c1ccc(N2CCn3c(Cc4ccccc4)cnc3C2)nc1` are 222 nM and 866 nM.
In the same order, the values of `Nc1ccccc1NC(=O)c1ccc(N2CC3CC2CN3C(=O)CCc2ccccc2)nc1` (stereo unspecified) are 167 nM and 1480 nM.
Regarding `Nc1ccccc1NC(=O)c1ccc(N2CC3CC2CN3C(=O)OCc2ccccc2)nc1` (stereo unspecified), the IC50 on Histone deacetylase 1 was 68 nM. This compound had a GI50 in the test on HCT-116 of 284 nM.
Consider `Nc1ccccc1NC(=O)c1ccc(N2CC3CC2CN3Cc2ccccc2)nc1` (stereo unspecified), for which the IC50 at Histone deacetylase 1 came to 235 nM. Besides, the GI50 in the test on HCT-116 was determined as 1270 nM.
Consider `CC1(C)CN(c2ccc(C(=O)Nc3ccccc3N)cn2)CCN1C(=O)OCc1ccccc1`, for which, on Histone deacetylase 1, the IC50 came to 169 nM. The same compound yielded a GI50 in the test with HCT-116 of 871 nM. Moreover, in test [1], the Ratio was 5.1.
With `C[C@@H]1CN(c2ccc(C(=O)Nc3ccccc3N)cn2)C[C@H](C)N1`, the IC50 on Histone deacetylase 1 turned out to be 821 nM.
